ChEMBL document CHEMBL1132110, “Design and fast synthesis of C-terminal duplicated potent C(2)-symmetric P1/P1'-modified HIV-1 protease inhibitors” (J Med Chem, 1999)

Experiments:
[1] = tested on: MT4; test: The anti-HIV activity was evaluated in MT-4 cells using colorimetric XTT assay. MT-4 cells were infected with HIV-1,IIb (in vitro); format: functional; conditions: Homo sapiens, read-out: ED50 (the source's name)
Method in brief: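 MT4 cells (2 × 10⁴ per well) infected with HIV-1 IIIB at 10–50 TCID50/well. Compounds came from 10 mg/mL DMSO stocks, diluted in medium and added to the cells. Viability was read by XTT after 6 days to monitor the cytopathic effect, and the 50% effective dose (ED50) was determined.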

[2] = tested on: MT4; test: The anti-HIV activity in the presence of human serum(hs) performed in MT-4 cells iwith AB+ serum.; format: functional; conditions: read-out: ED50 (the source's name)
Method in brief: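 MT4 cells infected with HIV-1 IIIB; compounds diluted in human AB+ serum and added after 1 h virus adsorption, final medium 50% human serum plus 10% fetal calf serum. Viral replication measured after 6 days as HIV p24 antigen; ED50 derived.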

[3] = tested on: MT4; test: The anti-HIV activity in the presence of MT-4 cells infected mutants HIV-1:M46I,V82F,[…]; format: functional; conditions: Homo sapiens, read-out: ED50 (the source's name)
Method in brief: (§1)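 MT4 cells (2 × 10⁴/well) infected with ritonavir-selected mutant HIV-1 (10–50 TCID₅₀/well). Mutants came from passaging cell-free virus under stepwise-increased ritonavir, then one passage without drug; protease gene sequenced. Compounds from 10 mg/mL DMSO stocks diluted in medium. Viability read by XTT after 6 days; ED50 taken as 50% dose.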

[4] = tested on: MT4; test: The anti-HIV activity in the presence of MT-4 cells infected mutants HIV-1:V32I,M46I,V82A.; format: functional; conditions: Homo sapiens, read-out: ED50 (the source's name); method in brief: as §1
[5] = biological target: Human immunodeficiency virus type 1 protease (Human immunodeficiency virus 1, UniProt Q72874); test: Inhibitory activity against HIV-1 protease expressed in Escherichia coli
[6] = tested on: MT4; test: The anti-HIV activity in the presence of human serum(hs) performed in MT-4 cells with AB+ serum.; format: functional; conditions: read-out: ED50 (the source's name)
Method in brief: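 MT4 cells infected with HIV-1 IIIB. Compounds diluted in human AB+ serum were added after 1 h of virus adsorption. Final medium held 50% human serum plus 10% fetal calf serum. Viral replication was read after 6 days as HIV p24 antigen, and the ED50 was derived.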

Row | Compound | EC50 [1] [nM] | EC50 [2] [nM] | EC50 [3] [nM] | EC50 [4] [nM] | Ki [5] [nM] | EC50 [6] [nM]
1 | CNC(=O)[C@@H](NC(=O)[C@H](OCc1ccccc1)[C@H](O)[C@@H](O)[C@@H](OCc1ccccc1)C(=O)N[C@H](C(=O)NC)C(C)C)C(C)C | 1500 | 20000 | 20000 |  |  | 
2 | CNC(=O)[C@@H](NC(=O)[C@H](OCc1ccc(-c2cccnc2)cc1)[C@H](O)[C@@H](O)[C@@H](OCc1ccc(-c2cccnc2)cc1)C(=O)N[C@H](C(=O)NC)C(C)C)C(C)C | 2500 |  | > 3000 | > 3000 | 0.3 | 20000
3 | CNC(=O)[C@@H](NC(=O)[C@H](OCc1ccc(Br)cc1)[C@H](O)[C@@H](O)[C@@H](OCc1ccc(Br)cc1)C(=O)N[C@H](C(=O)NC)C(C)C)C(C)C | 800 |  | 1000 | 1200 | 0.3 | 2100
4 | CNC(=O)[C@@H](NC(=O)[C@H](OCc1ccc(-c2ccccc2)cc1)[C@H](O)[C@@H](O)[C@@H](OCc1ccc(-c2ccccc2)cc1)C(=O)N[C@H](C(=O)NC)C(C)C)C(C)C | 40 |  | 700 | 400 | 0.7 | 800
5 | CNC(=O)[C@@H](NC(=O)[C@H](OCc1ccc(/C=C/C(=O)OC)cc1)[C@H](O)[C@@H](O)[C@@H](OCc1ccc(/C=C/C(=O)OC)cc1)C(=O)N[C@H](C(=O)NC)C(C)C)C(C)C | 800 |  |  |  | 0.09 | 5700
6 | CNC(=O)[C@@H](NC(=O)[C@H](OCc1ccc(-c2ccsc2)cc1)[C@H](O)[C@@H](O)[C@@H](OCc1ccc(-c2ccsc2)cc1)C(=O)N[C@H](C(=O)NC)C(C)C)C(C)C | 40 |  | 200 | 300 |  | 800
7 | CNC(=O)[C@@H](NC(=O)[C@H](OCc1ccc(-c2ccccn2)cc1)[C@H](O)[C@@H](O)[C@@H](OCc1ccc(-c2ccccn2)cc1)C(=O)N[C@H](C(=O)NC)C(C)C)C(C)C | 800 |  |  |  | 0.6 | 3600
8 | CNC(=O)[C@@H](NC(=O)[C@H](OCc1ccc(-c2cccc([N+](=O)[O-])c2)cc1)[C@H](O)[C@@H](O)[C@@H](OCc1ccc(-c2cccc([N+](=O)[O-])c2)cc1)C(=O)N[C@H](C(=O)NC)C(C)C)C(C)C | 50 |  | 40 | 1100 | 1.4 | 1100
9 | CNC(=O)[C@@H](NC(=O)[C@H](OCc1ccc(-c2cccs2)cc1)[C@H](O)[C@@H](O)[C@@H](OCc1ccc(-c2cccs2)cc1)C(=O)N[C@H](C(=O)NC)C(C)C)C(C)C | 40 |  | 200 | 300 | 1.2 | 1000
10 | CNC(=O)[C@@H](NC(=O)[C@H](OCc1ccc(C2=C(O)C(=O)CCC2)cc1)[C@H](O)[C@@H](O)[C@@H](OCc1ccc(C2=C(O)C(=O)CCC2)cc1)C(=O)N[C@H](C(=O)NC)C(C)C)C(C)C | 3700 |  |  |  | 0.3 | 20000
11 | CNC(=O)[C@@H](NC(=O)[C@H](OCc1ccc(-c2nccs2)cc1)[C@H](O)[C@@H](O)[C@@H](OCc1ccc(-c2nccs2)cc1)C(=O)N[C@H](C(=O)NC)C(C)C)C(C)C | 300 |  | > 3000 | > 3000 | 0.6 | 400
12 | CNC(=O)[C@@H](NC(=O)[C@H](OCc1ccc(CCc2ccccc2)cc1)[C@H](O)[C@@H](O)[C@@H](OCc1ccc(CCc2ccccc2)cc1)C(=O)N[C@H](C(=O)NC)C(C)C)C(C)C | 2100 |  |  |  | 3.8 | 
